Data: ChEMBL document CHEMBL1133538, “7-Deazaadenines bearing polar substituents: structure-activity relationships of new A(1) and A(3) adenosine receptor antagonists” (J Med Chem, 2000)
Values after ≈ are worked out from the molar mass of the structure shown.

Columns and labels:
[1] = target: Adenosine receptor A2a (Rattus norvegicus) (UniProt P30543); test: Binding affinity against adenosine A2A receptor in rat striatal membrane preparations using [3H]CGS-21680 at 30 uM; assay type: cell membranes; settings: Striatum
How it was run: (§1)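 Rat striatal membranes, A2A-selective agonist [3H]CGS21680 at 5 nM. Compounds dissolved in DMSO, diluted into aqueous buffer. Value given as percent inhibition of radioligand binding at the single stated concentration.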

[2] = target: T1, Adenosine receptor A1 (Rattus norvegicus) (UniProt P25099); test: Binding affinity against adenosine A1 receptor in rat brain cortical membrane preparations using [3H]CCPA at 30 uM; assay type: cell membranes
T1 sequence (whole entry): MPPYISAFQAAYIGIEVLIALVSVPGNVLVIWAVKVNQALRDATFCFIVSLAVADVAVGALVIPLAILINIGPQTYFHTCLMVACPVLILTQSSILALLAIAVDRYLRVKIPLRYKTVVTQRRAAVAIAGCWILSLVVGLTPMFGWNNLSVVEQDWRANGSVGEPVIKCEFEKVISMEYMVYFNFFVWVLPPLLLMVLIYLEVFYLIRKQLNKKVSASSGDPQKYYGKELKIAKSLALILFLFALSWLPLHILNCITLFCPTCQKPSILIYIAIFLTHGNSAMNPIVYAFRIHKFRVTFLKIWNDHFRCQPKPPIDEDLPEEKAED
How it was run: (§2)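 Rat brain cortical membranes with [3H]CCPA (0.5 nM) as A1 radioligand. Compounds from DMSO stock diluted into aqueous buffer. Value given as percent inhibition of specific radioligand binding at the single stated concentration.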

[3] = target: T1, Adenosine receptor A1 (Rattus norvegicus); test: Ratio between solubility and Ki for A1 adenosine receptor
[4] = Solubility determined in […]-hydrochloride buffer at pH 7.4; assay type: physicochemical; settings: in the assay text read “50 mM” for “50 nM”
How it was run: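 10 mM DMSO solution diluted 1:100 into 50 mM TRIS-HCl pH 7.4 (1% DMSO), shaken overnight at room temperature to equilibrium, centrifuged at 1000g, supernatant filtered through cotton. Dilutions analysed by HPLC with UV detection, concentration from calibration curves.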

Adenosine receptor A1 = target: T2, Adenosine receptor A1 (Rattus norvegicus, UniProt P25099); test: Tested for its binding affinity at adenosine A1 receptor in rat brain cortical membrane preparations using [3H]CCPA as a radioligand; assay type: cell membranes
T2 sequence (P25099 whole entry): T1 sequence (whole entry)
How it was run: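 Rat brain cortical membranes, A1 agonist radioligand [3H]CCPA at 0.5 nM. Compounds dissolved in DMSO, diluted into aqueous buffer, tested at 5-7 concentrations in triplicate, at least three separate experiments.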

[5] = target: Adenosine receptor A2a (Rattus norvegicus) (UniProt P30543); test: Binding affinity against adenosine A2A receptor in rat striatal membrane preparations using [3H]CGS-21680 at 1 uM; assay type: cell membranes; settings: Striatum; how it was run: as §1
[6] = target: Adenosine receptor A1 (Homo sapiens) (UniProt P30542); test: Binding affinity against adenosine A1 receptor expressed in CHO cells using [3H]CCPA
Adenosine receptor A2a [7] = target: T3, Adenosine receptor A2a (Rattus norvegicus, UniProt P30543); test: Binding affinity at adenosine A2A receptor in rat striatal membrane preparations using [3H]CGS-21680 at a 30 uM; assay type: cell membranes, Striatum
[8] = target: T1, Adenosine receptor A1 (Rattus norvegicus); test: Binding affinity against adenosine A1 receptor in rat brain cortical membrane preparations using [3H]CCPA; assay type: cell membranes; settings: concentration not given here
How it was run: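 Rat brain cortical membranes, A1 agonist radioligand [3H]CCPA at 0.5 nM. Compounds dissolved in DMSO, diluted into aqueous buffer, tested at 5-7 concentrations in triplicate, at least three separate experiments. IC50 from nonlinear curve fitting, converted to Ki with Cheng-Prusoff using KD 0.2 nM.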

[9] = target: Adenosine receptor A2a (Rattus norvegicus) (UniProt P30543); test: Binding affinity against adenosine A2A receptor in rat striatal membrane preparations at 30 uM; assay type: cell membranes; settings: Striatum; how it was run: as §1
[10] = target: Adenosine receptor A2a (Rattus norvegicus) (UniProt P30543); test: Binding affinity against adenosine A2A receptor in rat striatal membrane preparations using [3H]CGS-21680 at 3 uM; assay type: cell membranes; settings: Striatum; how it was run: as §1
[11] = target: Adenosine receptor A2a (Rattus norvegicus) (UniProt P30543); test: Binding affinity against adenosine A2A receptor in rat striatal membrane preparations at 10 uM; assay type: cell membranes; settings: Striatum; how it was run: as §1
Adenosine receptor A2a [12] = target: T3, Adenosine receptor A2a; test: (§3) Binding affinity against adenosine A2A receptor in rat striatal membrane preparations using [3H]CGS-21680 at 10 uM; assay type: cell membranes, Striatum
[13] = target: Adenosine receptor A2a (Rattus norvegicus) (UniProt P30543); test: as §3; assay type: cell membranes; settings: Striatum; how it was run: as §1
[14] = target: T1, Adenosine receptor A1 (Rattus norvegicus); test: Binding affinity against adenosine A1 receptor in rat brain cortical membrane preparations using [3H]CCPA at 100 uM; assay type: cell membranes; how it was run: as §2

T3 sequence (P30543 whole entry): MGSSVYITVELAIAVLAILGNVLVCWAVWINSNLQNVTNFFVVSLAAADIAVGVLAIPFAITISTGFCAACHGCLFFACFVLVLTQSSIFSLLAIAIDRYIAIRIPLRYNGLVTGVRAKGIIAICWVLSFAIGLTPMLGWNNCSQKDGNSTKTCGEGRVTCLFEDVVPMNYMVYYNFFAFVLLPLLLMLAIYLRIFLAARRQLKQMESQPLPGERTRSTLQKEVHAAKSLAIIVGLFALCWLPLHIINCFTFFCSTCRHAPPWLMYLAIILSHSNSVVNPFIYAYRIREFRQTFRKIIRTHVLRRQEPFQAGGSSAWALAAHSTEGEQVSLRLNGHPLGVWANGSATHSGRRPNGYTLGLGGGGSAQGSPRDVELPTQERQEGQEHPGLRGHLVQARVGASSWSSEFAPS
Chain of Adenosine receptor A2a (Rattus norvegicus) (P30543 whole entry): as above
Chain of Adenosine receptor A1 (Homo sapiens) (P30542 whole entry, looked up): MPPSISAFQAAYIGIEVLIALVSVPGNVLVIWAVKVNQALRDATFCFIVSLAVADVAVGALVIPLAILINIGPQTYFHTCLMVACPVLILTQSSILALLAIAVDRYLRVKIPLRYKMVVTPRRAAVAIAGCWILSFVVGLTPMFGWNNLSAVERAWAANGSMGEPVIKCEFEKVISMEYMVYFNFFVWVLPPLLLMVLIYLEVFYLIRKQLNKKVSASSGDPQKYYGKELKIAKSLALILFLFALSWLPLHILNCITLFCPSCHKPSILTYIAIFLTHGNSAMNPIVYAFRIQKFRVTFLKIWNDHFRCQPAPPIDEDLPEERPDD

Row | SMILES | inhibition [1] | Ki (Adenosine receptor A1) | other results
1 | Cc1c(C)n([C@H](C)c2ccccc2)c2nc(-c3ccccc3)nc(NC3CCCC3)c12 | 19% | – | inhibition [2]: 41%
2 | C[C@@H](c1ccccc1)n1c2ccccc2c2c(N)nc(-c3ccccn3)nc21 | – | 0.54 µM | Ratio [3]: 9; solubility [4]: 5 µM (≈ 1.83 µg/mL); inhibition [5]: 6%
3 | Cc1c(C)n([C@H](C)c2ccccc2)c2nc(-c3ccccc3)nc(N[C@@H](C)c3ccccc3)c12 | 26% | 18.3 µM | –
4 | Cc1c(C)n([C@H](C)c2ccccc2)c2nc(-c3ccncc3)nc(N)c12 | – | 0.046 µM | Ki [6]: 0.0088 µM; Ki (Adenosine receptor A2a [7]): 1.3 µM
5 | Cc1c(C)n([C@H](C)c2ccccc2)c2nc(-c3cc[n+]([O-])cc3)nc(N)c12 | – | 0.49 µM | Ki (Adenosine receptor A2a [7]): 5.9 µM
6 | C[C@@H](c1ccccc1)n1c2c(c3c(N)nc(-c4ccncc4)nc31)CCCC2 | – | – | inhibition [8]: 8%; inhibition [9]: 2%
7 | C[C@H](c1ccccc1)n1c2ccccc2c2c(N)nc(-c3cccs3)nc21 | – | 0.036 µM | inhibition [10]: 32%
8 | Cc1c(C)n([C@H](C)c2ccccc2)c2nc(-c3cccs3)nc(N)c12 | – | 0.019 µM | Ki (Adenosine receptor A2a [7]): 5.4 µM
9 | Cc1c(C)n([C@H](C)c2ccccc2)c2nc(C(C)c3ccccc3)nc(N)c12 (stereo partly specified) | 38% | – | inhibition [2]: 33%
10 | Nc1nc(-c2ccncc2)nc2c1c1c(n2-c2ccccc2)CCCC1 | – | 0.6 µM | inhibition [11]: 28%
11 | Cc1c(C)n([C@H](C)c2ccccc2)c2nc(-c3ccccc3)nc(N)c12 | – | – | Ki (Adenosine receptor A2a [12]): 3.71 µM
12 | Cc1c(C)n([C@H](C)c2ccccc2)c2nc(-c3ccco3)nc(N)c12 | – | 0.016 µM | Ki (Adenosine receptor A2a [7]): 0.49 µM
13 | Cc1c(C)n([C@H](C)c2ccccc2)c2nc(-c3ccccc3O)nc(N)c12 | 46% | 0.24 µM | –
14 | C[C@H](c1ccccc1)n1c2ccccc2c2c(N)nc(-c3cccnc3)nc21 | – | 0.092 µM | inhibition [13]: 47%
15 | C[C@H](c1ccccc1)n1c2c(c3c(N)nc(-c4cccnc4)nc31)CCCC2 | – | 1.3 µM | inhibition [9]: 46%
16 | Cc1c(C)n([C@H](C)c2ccccc2)c2nc(-c3ccccn3)nc(N)c12 | 43% | 2.1 µM | –
17 | CCC(CO)Nc1nc(-c2ccc(Cl)cc2)nc2c1c(C)c(C)n2[C@H](C)c1ccccc1 (stereo partly specified) | 36% | 2.6 µM | Ratio [3]: 4; solubility [4]: 11.2 µM (≈ 5.03 µg/mL)
18 | C[C@H](c1ccccc1)n1c2c(c3c(N)nc(-c4cc[n+]([O-])cc4)nc31)CCCC2 | – | 1.85 µM | inhibition [9]: 50%
19 | C[C@H](c1ccccc1)n1c2ccccc2c2c(N)nc(-c3ccncc3)nc21 | – | 0.021 µM | Ratio [3]: 142; solubility [4]: 3 µM (≈ 1.1 µg/mL); Ki (Adenosine receptor A2a [12]): 1.85 µM
20 | Nc1nc(-c2ccccn2)nc2c1c1c(n2-c2ccccc2)CCCC1 | 42% | 8.9 µM | –
21 | Cc1nc2nc(-c3ccccc3)[nH]c(N[C@H](C)c3ccccc3)c-2c1C | – | – | inhibition [13]: 23%
22 | C[C@@H](c1ccccc1)n1c2c(c3c(N)nc(-c4ccccn4)nc31)CCCC2 | – | 12.5 µM | inhibition [9]: 38%
23 | Nc1nc(-c2cccnc2)nc2c1c1c(n2-c2ccccc2)CCCC1 | 44% | – | –
24 | Cc1[nH]c2nc(C(C)c3ccccc3)nc(N)c2c1C (stereo unspecified) | – | 6.84 µM | inhibition [13]: 10%
25 | CCC(CO)Nc1nc(-c2ccccc2)nc2c1c(C)c(C)n2C1CCCC1 (stereo unspecified) | 22% | 1.24 µM | Ratio [3]: 11; solubility [4]: 13.2 µM (≈ 5 µg/mL)
26 | Cc1c(C)n([C@H](C)c2ccccc2)c2nc(-c3cnccn3)nc(N)c12 | – | 0.56 µM | Ki (Adenosine receptor A2a [7]): 6.6 µM
27 | Cc1c(C)n([C@H](C)c2ccccc2)c2nc(-c3cccnc3)nc(N)c12 | 3% | – | inhibition [14]: 35%
28 | COc1ccccc1-c1nc(N)c2c(C)c(C)n([C@H](C)c3ccccc3)c2n1 | 14% | – | inhibition [2]: 38%
29 | Cc1c(C)n([C@H](C)c2ccccc2)c2nc(-c3ccccc3)nc(NCCN)c12 | 2% | 3.58 µM | Ratio [3]: 7; solubility [4]: 24.2 µM (≈ 9.33 µg/mL)
